ChEMBL document CHEMBL3271951, “Synthesis and biological activity of 2- and 4-substituted 6,7-dihydroxy-1,2,3,4-tetrahydroisoquinolines” (1976)

T1: Catechol O-methyltransferase (Rattus norvegicus) (UniProt P22734)
T1 sequence (whole entry): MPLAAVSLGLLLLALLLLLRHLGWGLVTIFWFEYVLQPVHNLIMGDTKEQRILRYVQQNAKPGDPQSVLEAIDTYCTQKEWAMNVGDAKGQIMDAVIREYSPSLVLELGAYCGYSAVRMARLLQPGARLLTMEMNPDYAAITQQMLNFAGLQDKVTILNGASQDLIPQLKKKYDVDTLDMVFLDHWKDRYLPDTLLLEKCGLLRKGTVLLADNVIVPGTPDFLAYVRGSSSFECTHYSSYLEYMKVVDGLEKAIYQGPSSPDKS

B1: Catechol O-methyltransferase (Rattus norvegicus), P22734 (protein)
chain: T1 sequence (whole entry)

Legend:
[1] = target: T1, Catechol O-methyltransferase (Rattus norvegicus); experiment: Competitive inhibition of Sprague-Dawley rat liver COMT assessed as inhibition of methyl group transformation from SAM to DL-epinephrine-7-14C after 10 mins by scintillation spectrophotometric analysis
How it was run: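 Partially purified rat liver COMT (calcium phosphate stage). SAM 1.0 mM as methyl donor, Epi-14C 0.05 μCi, epinephrine varied 54-404 μM, 10 min, stopped with borate pH 10.0. Radiolabeled metanephrine and paranephrine extracted with toluene-isoamyl alcohol (3:2) and counted. Reciprocal velocity vs reciprocal epinephrine plots give the inhibition pattern; Ki by Cleland's procedure.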

[2] = tested on: Mus musculus; experiment: Induction of DL-norepinephrine-7-3H release from ARS HA(ICR)f outbred Swiss albino mouse heart assessed as remaining level at 10 mg/kg, sc after 2 hrs relative to control; type: functional; settings: route subcutaneous
How it was run: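 Mice (about 20 g) given 1.0 nmol (5 μCi) Norepi-3H iv by tail vein in isotonic NaCl with heparin. Compound 10 mg/kg sc 1 hr later; saline-injected controls. Hearts removed, homogenized in 10 vol 0.4 N HClO4 and centrifuged; tritium in the supernatant counted. Expressed as % of control, mean of duplicate determinations with five mice each.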

[3] = substrate: CC1CN(C)Cc2cc(O)c(O)cc21; experiment: (§1) Activity of Sprague-Dawley rat liver COMT using [14CH3]-SAM as methyl group donor after 10 mins by scintillation spectrophotometric analysis
How it was run: (§2)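 Rat liver COMT (male Sprague-Dawley, 180-200 g) purified through the calcium phosphate stage, approx 50-fold. Test catechol at 50-500 μM as substrate, SAM 1.0 mM with SAM-14CH3 0.05 μCi, 10 min incubation, stopped with borate buffer pH 10.0. O-methylated product extracted into toluene-isoamyl alcohol (3:2) and counted. Km and Vmax from double-reciprocal plots using Cleland's equations.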

[4] = substrate: Oc1cc2c(cc1O)CNCC2; experiment: as §1; how it was run: as §2
[5] = substrate: CNC[C@H](O)c1ccc(O)c(O)c1; experiment: as §1; how it was run: as §2
[6] = substrate: CC1(C)CNCc2cc(O)c(O)cc21; experiment: as §1; how it was run: as §2
[7] = substrate: CN1Cc2cc(O)c(O)cc2C(C)(C)C1; experiment: as §1; how it was run: as §2
[8] = substrate: CN1CCc2cc(O)c(O)cc2C1; experiment: as §1; how it was run: as §2

Molecule	Kis [1] [µM]	Activity [2] [%]	other results
Br.CC1(C)CNCc2cc(O)c(O)cc21	259	103	
Br.CN1Cc2cc(O)c(O)cc2C(C)(C)C1	187	115	
Br.Oc1cc2c(cc1O)CNCC2	196	63	
C[N+]1(C)CCc2cc(O)c(O)cc2C1.[Br-]	191	43	
Br.CN1CCc2cc(O)c(O)cc2C1	152	104	
Br.CC1CN(C)Cc2cc(O)c(O)cc21 (centres undefined)	101	107	
B1			Km [3]: 754 µM; Vmax [3]: 21.2 nmol/mg/min; Km [4]: 540 µM; Vmax [4]: 15.5 nmol/mg/min; Km [5]: 398 µM; Vmax [5]: 19.8 nmol/mg/min; Km [6]: 310 µM; Vmax [6]: 17.4 nmol/mg/min; Km [7]: 410 µM; Vmax [7]: 12.1 nmol/mg/min; Km [8]: 670 µM; Vmax [8]: 18.5 nmol/mg/min
